Measurements collected from several papers.
Compare with care: the assays were run in different laboratories.
Target: Tyrosine-protein kinase BTK (BTK, Homo sapiens, UniProt Q06187)

| Structure (SMILES) | test | conditions | remaining binding [%] |
| --- | --- | --- | --- |
| O=C(Nc1c[nH]nc1C(=O)NC1CCNCC1)c1cc(F)cc(F)c1 | binding, competition with immobilised ligand | 1 µM | 100 |
| CN(C)c1ncc(F)c(-c2cnn3ncccc23)n1 | binding | 1 µM | 75 |
| Cc1ccc(-n2nc(C(C)(C)C)cc2NC(=O)Nc2ccc(-n3c(N)c(C(N)=O)c4nc5ccccc5nc43)cc2)cc1 | cell-free assay, competition with immobilised ligand | 1 µM | 0.95 |
| N#Cc1ccc(Nc2ccc3[nH]c(=O)[nH]c3c2)c(Cl)c1 | cell-free assay, competition with immobilised ligand | 1 µM | 100 |
| C[C@@H]1CCN(c2nccc(-c3cnn4ncccc34)n2)C1 | binding | 1 µM | 90 |
| Nc1c(C(=O)NCc2ccc(C(=O)NCCCC3CCCCC3)cc2)cnn1-c1ccccc1 | cell-free assay, competition with immobilised ligand | 0.1 µM | 100 |
| N#Cc1ccccc1CSc1nnc2c(n1)[nH]c1ccccc12 | binding, competition with immobilised ligand | 10 µM | 100 |
| CN(C)c1nccc(-c2cnc3ncccn23)n1 | binding | 1 µM | 68 |
| O=C(c1ccc(Nc2ncc(Cl)c(-c3cc4ccccc4s3)n2)cc1)N1CCC(N2CCCC2)CC1 | binding, competition with immobilised ligand | 1 µM | 63 |
| C[C@@H]1CN(c2ccc3ncc(-c4ccc5[nH]nc(C6CC6)c5c4)n3n2)C[C@H](C)O1 | binding, competition with immobilised ligand | 50 nM | 67 |
| CN(c1nccc(-c2cnn3ncccc23)n1)C1CC1 | binding | 1 µM | 100 |
| CS(=O)(=O)N1CCCC(NC(=O)[C@H](CCC2CCCCC2)NC(=O)c2ccc(CNc3ncnc4c3nnn4-c3ccccc3)cc2)C1 (stereo partly drawn) | cell-free assay, competition with immobilised ligand | 0.1 µM | 100 |
| N[C@@H]1CCN(c2nccc(-c3cnn4ncccc34)n2)C1 | binding | 1 µM | 100 |
| CCS(=O)(=O)c1cc2cc(C[C@](O)(CC(C)(C)c3ccc(F)cc3C(N)=O)C(F)(F)F)[nH]c2cn1 | cell-free assay, competition with immobilised ligand | 1 µM | 100 |
| CCN1CCN(Cc2ccc(C(=O)Nc3ccc(C)c(Oc4ccc5c(c4)CC(=O)N5)c3)cc2C(F)(F)F)CC1 | binding, competition with immobilised ligand | 1 µM | 100 |
| O=C(NCCCN1CCOCC1)c1ccc(Nc2ncc(Cl)c(-c3ccc(Cl)s3)n2)cc1 | binding, competition with immobilised ligand | 1 µM | 100 |
| Cc1cnn2ncc(-c3ccnc(N(C)C)n3)c2c1 | binding | 1 µM | 91 |
| O=C(NCCCN1CCOCC1)c1ccc(Nc2nccc(-c3cc4ccccc4s3)n2)cc1 | binding, competition with immobilised ligand | 1 µM | 77 |
| O=C(Nc1cccnn1)N1CC(C/C=C/c2cncc(Oc3ccc(C(F)(F)F)cn3)n2)C1 | cell-free assay, competition with immobilised ligand | 1 µM | 59 |
| c1cncc(-c2cccc(Nc3nccc(NC4CCCCC4)n3)c2)c1 | binding, competition with immobilised ligand | 10 µM | 36 |
| CO[C@@H](C)c1c(Nc2ccc([C@H](N(C)C(=O)C3CCS(=O)(=O)CC3)C(F)(F)F)cc2)cnc2cc(Cl)nn12 | cell-free assay, competition with immobilised ligand | 1 µM | 100 |
| COc1cnc(Nc2cccc(S(N)(=O)=O)c2)nc1N1CCN(c2ccccc2)C(=O)C1 | binding, competition with immobilised ligand | 1 µM | 81 |
| CN(CCCC(F)(F)F)c1nccc(-c2cnn3ncccc23)n1 | binding | 1 µM | 100 |
| CC(=O)Nc1c(C(C)=O)c(=O)n(C)c2nc(-c3ccc(Cl)cc3Cl)c(-c3ccc(Cl)cc3)cc12 | cell-free assay, competition with immobilised ligand | 1 µM | 88 |
